“And” between values parts separate entries of the source, which are not always exact repeats. Equal values may be shown once.
Legend:
[1] = molecular target: recombinant purified integrin αMβ2 (Homo sapiens, UniProt P05107+P11215); test: Solid-phase binding to purified αMβ2
How it was run: (§1)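 Purified recombinant αMβ2, αM or β2 (from HEK293 lines) was coated overnight at 4°C in TBS with 10 mM n-octyl-β-D-glucopyranoside and postcoated with 0.5% PVP for 1 h at 37°C. Biotinylated Plg or Ang(1–4) (0–10 μM) was bound for 2 h at 37°C in the same buffer plus 1 mM CaCl₂/MgCl₂. Binding was detected with alkaline phosphatase–avidin and pNPP at A405. Kd came from a one-site binding fit.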

Bax [2] = test: Bax cleavage in PMN lysates, Western blot; format: cell-based, human; conditions: PMN lysate, 16 h; proteins 1 μM, peptides 100 μM; six donors
caspase-8 [3] = test: Caspase-8 cleavage in PMN lysates, Western blot; format: cell-based, human; conditions: PMN lysate, 16 h; proteins 1 μM, peptides 100 μM; six donors
caspase-3 [4] = test: Caspase-3 cleavage in PMN lysates, Western blot; format: cell-based, human; conditions: PMN lysate, 16 h; proteins 1 μM, peptides 100 μM; six donors
Akt [5] = test: Akt phosphorylation in PMNs, Western blot; format: cell-based, human; conditions: PMN stimulated with 1 nM PMA, 30 min, 37 °C; proteins 1 μM, peptides 100 μM
How it was run: (§2)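 Human PMNs stimulated with 1 nM PMA were incubated with ligands for 30 min at 37°C in HBSS with 1 mM CaCl₂, 1 mM MgCl₂, 0.1% BSA, pH 7.4. Cells were lysed in ice-cold Tris/EDTA/detergent buffer with phosphatase and protease inhibitors. Equal protein was immunoblotted for phospho- and total Akt or ERK1/2, with actin. Inhibition arm: 20 min pretreatment at 37°C with 10 μM Akt inhibitor, 50 μM PD98059, 50 nM NIF, or F(ab′)₂ anti-αM or anti-MHC-1 (20 μg/ml), then 1 μM Plg.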

αMβ2 = αMβ2 clustering on PMNs, fluorescence microscopy; format: cell-based, human; conditions: 4 h, 37 °C; proteins 1 μM, peptides 100 μM; anti-αM OKMI staining; four donors
How it was run: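 Human PMNs were exposed to ligands (proteins 1 μM, peptides 100 μM) for 4 h at 37°C, or to 1 μM Plg together with clustering inhibitors at the final concentrations used in apoptosis assays. Cells were fixed in 4% paraformaldehyde and stained with anti-αM mAb OKMI plus Alexa 488 goat anti-mouse IgG. They were cytospun, mounted and imaged by fluorescence microscopy (×40/0.7 NA); PMNs came from four donors.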

[6] = molecular target: recombinant purified β2 subunit (Homo sapiens, UniProt P05107); test: Solid-phase binding to purified β2 subunit; conditions: solid-phase binding, αM versus β2
How it was run: as §1

αMβ2 on K562 cells = test: Soluble ligand binding to K562 cells expressing αMβ2, FACS; parameters: species or system human; conditions: 40 min, 37 °C
How it was run: (§3)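 Transiently transfected K562 cells were incubated with soluble Alexa 488-labelled Plg or Ang(1–4) for 40 min at 37°C in HBSS containing 1 mM CaCl₂ and 1 mM MgCl₂. Cells were washed twice and bound ligand was quantified by FACS; three independent experiments. For inhibition, cells were pretreated for 20 min at 37°C with function-blocking anti-αM or anti-β2 mAbs (20 μg/ml) or NIF (20 nM).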

αM subunit on K562 cells = test: Soluble ligand binding to K562 cells expressing αM, FACS; parameters: species or system human; conditions: 40 min, 37 °C
How it was run: as §3

β2 subunit on K562 cells = test: Soluble ligand binding to K562 cells expressing β2, FACS; parameters: species or system human; conditions: 40 min, 37 °C
How it was run: as §3

[7] = test system: mock-transfected K562 cells; test: Apoptosis of mock-transfected K562 cells, annexin V, FACS; format: cell-based, human; conditions: 16 h, 37 °C; proteins 1 μM, peptides 100 μM; no ligand 81 ± 8; mean ± SEM, n = 5
Bax [8] = test: Bax cleavage in K562 cell lysates, Western blot; format: cell-based, human; conditions: K562 αMβ2 transfectants, 24 h, 37 °C; proteins 1 μM, peptides 100 μM
caspase-3 [9] = test: Caspase-3 cleavage in K562 cell lysates, Western blot; format: cell-based, human; conditions: K562 αMβ2 transfectants, 24 h, 37 °C; proteins 1 μM, peptides 100 μM
caspase-8 [10] = test: Caspase-8 cleavage in K562 cell lysates, Western blot; format: cell-based, human; conditions: K562 αMβ2 transfectants, 24 h, 37 °C; proteins 1 μM, peptides 100 μM
Akt [11] = test: Akt phosphorylation in transfected K562 cells, Western blot; format: cell-based, human; conditions: 37 °C; for Akt phosphorylation, αM, β2 and mock cells: K562 expressing αM or β2, or mock-transfected; for Akt phosphorylation, αMβ2 cells: K562 expressing αMβ2, 30 min
How it was run: (§4)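 Transiently transfected K562 cells (αM, β2, αMβ2 or mock) were exposed to ligands for 30 min at 37°C and lysed in ice-cold buffer. Equal protein was run on SDS-PAGE and blotted with the PathScan Multiplex Western Cocktail I, then reprobed for total ERK1/2; blots shown are representative of three experiments.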

ERK1/2 [12] = test: ERK1/2 phosphorylation in transfected K562 cells, Western blot; format: cell-based, human; conditions: 37 °C; for ERK1/2 activation, αM cells: K562 expressing αM, 30 min; for ERK1/2 activation, αMβ2 cells: K562 expressing αMβ2, 30 min; for ERK1/2 phosphorylation, mock and β2 cells: K562 mock or expressing β2, 30 min
How it was run: as §4

ERK1/2 [13] = test: ERK1/2 phosphorylation in PMNs, Western blot; format: cell-based, human; conditions: PMN stimulated with 1 nM PMA, 30 min, 37 °C; proteins 1 μM, peptides 100 μM
How it was run: as §2

PMN = conditions: ref [6]–[9]; cited from earlier work
[14] = test system: αM^(Ile316→Gly)β2 on K562 cells; test: Adhesion of K562 cells expressing αM^; format: cell-based, human; conditions: K562 αM^(Ile316→Gly)β2, data not shown
apoptotic PMNs = test: Competition with annexin V-FITC binding to apoptotic PMNs; format: cell-based, human; conditions: 0–10 μM, data not shown
human PMNs = conditions: Plg 1 μM, 16 h, 37 °C; media alone 90 ± 21; mean ± SEM, n = 6

Chain of recombinant purified β2 subunit (P05107 23-769): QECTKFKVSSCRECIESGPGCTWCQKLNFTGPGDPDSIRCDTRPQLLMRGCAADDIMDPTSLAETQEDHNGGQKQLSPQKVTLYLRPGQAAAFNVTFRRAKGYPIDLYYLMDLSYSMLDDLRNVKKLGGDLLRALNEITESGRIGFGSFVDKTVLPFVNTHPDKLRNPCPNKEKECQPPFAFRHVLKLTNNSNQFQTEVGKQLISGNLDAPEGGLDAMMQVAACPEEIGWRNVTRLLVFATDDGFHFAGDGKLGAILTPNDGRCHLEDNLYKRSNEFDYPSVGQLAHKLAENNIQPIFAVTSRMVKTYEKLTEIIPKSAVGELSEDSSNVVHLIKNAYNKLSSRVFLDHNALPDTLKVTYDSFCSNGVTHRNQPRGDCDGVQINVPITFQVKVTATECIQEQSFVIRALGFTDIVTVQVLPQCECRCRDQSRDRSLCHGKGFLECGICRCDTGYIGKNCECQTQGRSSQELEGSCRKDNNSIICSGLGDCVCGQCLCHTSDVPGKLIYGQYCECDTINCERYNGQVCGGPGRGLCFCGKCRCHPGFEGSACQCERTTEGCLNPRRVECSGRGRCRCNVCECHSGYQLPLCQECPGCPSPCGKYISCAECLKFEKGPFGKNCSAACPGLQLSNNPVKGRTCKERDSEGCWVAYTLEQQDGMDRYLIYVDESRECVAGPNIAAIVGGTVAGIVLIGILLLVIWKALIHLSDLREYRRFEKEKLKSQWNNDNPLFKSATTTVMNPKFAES
Chain of recombinant purified integrin αMβ2 (P05107 23-769, other chains not shown): as the sequence (P05107 23-769) above

Row | Substance | 22-kDa Bax fragment (Bax [2]) | caspase-8 fragment (caspase-8 [3]) | 18-kDa caspase-3 fragment (caspase-3 [4]) | Akt phosphorylation (Akt [5]) | αMβ2 macroclusters on PMN surface (αMβ2) | recognition by individual integrin subunits (in words) [6] | soluble ligand binding, αMβ2 cells (in words) (αMβ2 on K562 cells) | soluble ligand binding, αM cells (in words) (αM subunit on K562 cells) | soluble ligand binding, β2 cells (in words) (β2 subunit on K562 cells) | K562 early/late apoptosis (% annexin V+ cells), mock [7] [%] | Bax cleavage product, αMβ2 cells (Bax [8]) | caspase-3 cleavage product, αMβ2 cells (caspase-3 [9]) | caspase-8 cleavage product, αMβ2 cells (caspase-8 [10]) | Akt phosphorylation, αM, β2 and mock cells (Akt [11]; 30 min) | Akt phosphorylation, αMβ2 cells (Akt [11]) | ERK1/2 activation, αM cells (ERK1/2 [12]) | ERK1/2 activation, αMβ2 cells (ERK1/2 [12]) | ERK1/2 phosphorylation, mock and β2 cells (ERK1/2 [12]) | ERK1/2 activation (ERK1/2 [13]) | other results
1 | Ang([1]–[3]): angiostatin fragment which lacks kringle 4; Calbiochem |  |  |  |  |  |  |  |  |  |  |  |  |  |  |  |  |  |  |  | recognition by αMβ2 ([1]; data not shown, test format not stated): is recognized by this integrin
2 | angiostatin [Ang(1–4)] | detected | detected | detected | negligible | did not support αMβ2 clustering | recognized only by the αM and not by the β2 subunit | bound both ligands | bound both ligands | failed to bind soluble Ang([1]– [4]) | 78 ± 8 | present | present | present | failed to induce Akt activation | failed to induce Akt activation | poorly induced | poorly induced | poorly induced |  | 
3 | fibrinogen [Fg] | absent | absent | absent | robust Akt phosphorylation | detected | engage both integrin subunits | bound soluble Fg | bound soluble Fg | bound soluble Fg | 72 ± 13 | not detected | not detected | not detected | not in K562 cells expressing the individual αM or β2 subunits (Fig. 6A) or mock-transfected cells | robust Akt phosphorylation | strongly induced | strongly induced | poorly induced | induced ERK1/2 activation | effect on PMN apoptosis (PMN): delay PMN apoptosis
4 | plasminogen [Plg] | absent | absent | absent | robust Akt phosphorylation | detected | interacted with the individual αM and β2 subunits with similar affinities | bound both ligands | bound both ligands | bound soluble Plg | 78 ± 10 | not detected | not detected | not detected | not in K562 cells expressing the individual αM or β2 subunits (Fig. 6A) or mock-transfected cells | robust Akt phosphorylation | strongly induced | strongly induced | poorly induced | induced ERK1/2 activation | affinity of αMβ2 for Plg relative to Ang(1–4) ([1]; higher for Plg than for Ang(1–4)): ~ 10 fold; adhesion to Plg versus wild type [14]: enhanced adhesion to Plg; Akt activation, tailless and chimeric αMβ2 (Akt [11]; K562 expressing αM(1119Δ)β2, αMβ2(728Δ) or αM/αLβ2, Plg, 30 min): no Akt activation could be detected; competition with annexin V-FITC binding (apoptotic PMNs): did not compete with annexin V-FITC binding at any concentration tested; PMN early/late apoptosis (% annexin V+ cells), Plg alone (human PMNs): 32 ± 10% and 32 ± 105%

— publication PMC2978023 (Journal of immunology (Baltimore, Md. : 1950), 2008)
